An excerpt weighted towards active compounds, which were near 2.9% of everything screened.
SENP8 block-1: blocks human SENP8 cleavage of Nedd8 substrate; Q96LD8; recombinant SENP8, Nedd8 substrate fluorescence; inhibition, % at 20 µM; actives 0.64% (n = 360,000); in the data active = inhibition mostly above about 40%, no sharp cut-off; inactive = mostly below about 27%
SENP8 block-2: SENP8 protease inhibition | AID 2540 | inhibition, % at 10 µM | purified SENP8, Z-RLRGG-aminoluciferin cleavage, luminescence | actives 1.2% (n = 330,000) | Q96LD8; in the data active = inhibition above about 50%
SENP1 inh: SENP1 (human) catalytic domain inhibition; Q9P0U3; recombinant SENP1 catalytic domain, CyPet-SUMO1-YPet FRET cleavage; inhibition, % at 10 µM; actives 0.21% (n = 360,000); AID 624204;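 active = inhibition at least 30% at 10 µM, raw YFP signal under a set limit, fluorescence ratio 0.5 to 1.5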
Target sequence (Q9P0U3 419-644 limits assumed): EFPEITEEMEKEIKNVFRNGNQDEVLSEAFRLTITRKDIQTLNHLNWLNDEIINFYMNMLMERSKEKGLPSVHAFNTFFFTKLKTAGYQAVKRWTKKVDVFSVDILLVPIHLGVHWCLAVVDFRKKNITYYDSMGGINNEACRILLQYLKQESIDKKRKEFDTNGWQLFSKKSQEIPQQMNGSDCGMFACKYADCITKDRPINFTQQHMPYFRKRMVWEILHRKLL
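Test system: human SENP1 catalytic domain; medium: Tris pH 8 buffer plus EDTA, NaCl, BME, BSA, NP40, catalase; incubation: 50 min reaction at room temperature; technique: FRET, CFP and YFP emission; controls: no-enzyme low control and enzyme-plus-DMSO high control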
SENP7 inh: SENP7 protease inhibition; actives 1.5% (n = 330,000); inhibition, % at 5 µM; recombinant SENP7, Z-RLRGG-aminoluciferin luminescence, 40 min; AID 434973; Q9BQF6;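 active = inhibition above about 50% at the single test dose, limit read from the data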
Target sequence (Q9BQF6 706-1050 limits assumed): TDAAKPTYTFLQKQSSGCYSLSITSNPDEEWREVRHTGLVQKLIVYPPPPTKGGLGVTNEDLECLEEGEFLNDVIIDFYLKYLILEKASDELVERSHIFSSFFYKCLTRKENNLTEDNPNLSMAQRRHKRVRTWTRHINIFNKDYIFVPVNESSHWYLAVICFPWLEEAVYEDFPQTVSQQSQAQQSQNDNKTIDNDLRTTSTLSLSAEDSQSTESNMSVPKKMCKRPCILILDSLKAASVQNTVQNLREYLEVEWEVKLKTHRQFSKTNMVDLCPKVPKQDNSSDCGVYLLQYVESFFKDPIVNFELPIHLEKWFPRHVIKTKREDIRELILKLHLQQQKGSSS
SENP6 inh: SENP6 protease inhibition; actives 1.8% (n = 330,000); Recombinant SENP6 catalytic domain, aminoluciferin luminescence; inhibition, % at 10 µM;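 active = inhibition above about 50% at the single tested dose, limit read from the data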
HSP90 refold inh: inhibitors of HSP90 luciferase refolding in rabbit reticulocyte lysate; inhibition, % at 5.6 µM; actives 0.91% (n = 290,000); luciferase refolding luminescence, 3 h;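 active = inhibition above the screen-wide mean plus 3 SD, computed separately per campaign, cut at about 16% in these data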;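 also: inhibitors lower the luminescence because luciferase stays unfolded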
HSP90 inh confirm: HSP90 inhibition, confirmation assay; shares compounds with HSP90 refold inh; rabbit reticulocyte lysate, luciferase refolding luminescence, 3 h; inhibition, % at 5.9 µM; actives 64% (n = 2,300); AID 1846; in the data active = inhibition above about 18%
FLuc counter: blocks native firefly luciferase in HSP90 counter-screen; shares compounds with HSP90 refold inh; inhibition, % at 5.9 µM; purified native firefly luciferase, luminescence; actives 48% (n = 2,300); AID 1847;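 active = inhibition above the mean inhibition of all tested sample wells plus 3 SD, cut at about 10% in these data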
SENP8 conf: confirmation of human SENP8 protease inhibitors; shares compounds with SENP7 inh; inhibition, % at 12.5 µM; Recombinant SENP8, Z-RLRGG-aminoluciferin luminescence, 60 min; AID 488912; actives 40% (n = 6,200);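 active = mean inhibition across replicates above about 50%, limit read from the data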
SENP6 confirm: human SENP6 inhibition, confirmed; shares compounds with SENP7 inh; recombinant SENP6, Z-RLRGG-aminoluciferin luminescence; inhibition, % at 12.5 µM; actives 58% (n = 6,200)
SENP7 confirm: human SENP7 inhibition, confirmed; inhibition, % at 12.5 µM; actives 69% (n = 6,200); recombinant SENP7, Z-RLRGG-aminoluciferin luminescence, 40 min; shares compounds with SENP7 inh
Casp3 select: selectivity test for SENP inhibitors: human caspase-3 inhibition; shares compounds with SENP7 inh; purified caspase-3, Z-DEVD-aminoluciferin luminescence, 60 min; inhibition, % at 12.5 µM; actives 60% (n = 6,200);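 active = mean inhibition above about 50%, limit read from the data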
SENP luc ctr: counter-screen for SENP inhibitors: luminescence interference; Pre-incubated SENP8/Z-RLRGG-aminoluciferin, luciferase luminescence interference; inhibition, % at 12.5 µM; shares compounds with SENP7 inh; actives 39% (n = 6,200);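 active = mean inhibition above about 50% when retested at one dose, limit read from the data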
Numbers stand for hits; – = inactive; · = not tested or not shown.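 The calls were made as follows, unless noted: active = mean inhibition above about 50% in the one-dose retest (limit read from the data); inactive = the rest.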

SMILES	SENP8 block-1	SENP8 block-2	SENP1 inh	SENP7 inh	SENP6 inh	HSP90 refold inh	HSP90 inh confirm	FLuc counter	SENP8 conf	SENP6 confirm	SENP7 confirm	Casp3 select	SENP luc ctr
COc1ccc2oc(C(=O)N3CCc4ccccc43)c(C)c2c1	–	96	–	100	96	23	59	46	72	88	96	85	–
C=C(C)c1cccc(C(C)(C)NC(=O)Nc2ccc3[nH]c(=O)[nH]c3c2)c1	–	–	–	–	–	–	·	·	·	·	·	·	·
Oc1cccc(/C=N/N=C/c2cccc(O)c2O)c1O	–	92	–	94	96	25	71	74	94	94	100	92	–
CCOc1ccc(C(=O)NC2CC(=O)N(c3ccc4c(c3)OCCO4)C2)cc1 (stereo not given)	–	–	–	–	–	·	·	·	·	·	·	·	·
Cc1cccc(OCC(=O)Nc2nccs2)c1C	–	90	–	96	95	27	29	14	89	92	100	94	87
COc1cccc(N=Nc2ccc3ccccc3c2O)c1	–	96	–	100	89	28	58	58	–	–	–	92	–
Cc1ccc(-c2cc(C(=O)N3CCCCCC3)no2)cc1	–	–	–	–	60.8	22.9	28.9	20.1	–	–	–	–	–
COc1cccc(NC(=O)c2ccc3c(c2)OCO3)c1	–	88	–	96	93	29	20	–	–	90	100	95	90
CC(=O)c1sc(-c2ccccc2)nc1C	–	–	–	–	–	–	·	·	·	·	·	·	·
CCOc1cc(/C=C2/C(=O)N(c3ccccc3)N=C2C)ccc1OC(=O)c1ccco1	66	–	–	68	–	27	–	–	–	–	–	–	–
Cc1ccsc1/C=N/Nc1ccc(C(=O)O)cc1	–	96.2	–	99.1	96.7	68.3	80.5	77.1	99.1	100.3	102.7	97.7	98.3
CCOC(=O)C1CCN(C(=O)c2ccc3c(c2)C(=O)N(c2ccccc2C)C3=O)CC1	–	–	–	–	–	·	·	·	·	·	·	·	·
COc1cccc(/C=N/Nc2nccnc2Cl)c1O	–	96	–	100	97	55	72	59	98	99	102	98	88
COc1cccc(NC(=O)c2cc3ccccc3oc2=O)c1	–	90	–	100	94	28	64	72	–	–	–	–	–
Cc1ccc(C(=O)N2CCc3ccccc32)cc1	–	–	–	–	–	–	·	·	·	·	·	·	·
CCOc1c(Cl)cc(C(=O)Nc2cccc(C(=O)O)c2)cc1Cl	–	92	–	88	95	30	47	9.8	95	96	101	54	96
COc1cccc(NC(=O)N2CCc3ccccc3C2)c1	–	–	–	53	53	21	–	–	–	–	80	70	56
COc1ccc(NC(=S)N(CCN2CCOCC2)Cc2cc3cc4c(cc3[nH]c2=O)OCCO4)cc1	–	–	–	–	–	–	·	·	·	·	·	·	·
COc1ccccc1CCNS(=O)(=O)CCNC(=O)c1ccc2c(c1)OCO2	–	–	–	–	–	·	·	·	·	·	·	·	·
CC(=O)OCC1OC(OC2C[C@]3(C)C(CC(O)C4C([C@](C)(CCC=C(C)C)OC5OC(CO)C(O)C(O)C5O)CC[C@]43C)[C@@]3(C)CCC(O)C(C)(C)C23)C(O[C@@H]2OC(C)C(O)C(O)C2O)C(O)C1O (stereo not given in full)	–	–	–	–	–	·	·	·	·	·	·	·	·
CCOc1cccc(C(=O)Nc2ccc3c(c2)OCCO3)c1	–	–	–	65	69	19	45	27	66	63	89	77	69
CCc1c(C(=O)N2CCCN(C)CC2)csc1C	–	–	–	–	–	–	·	·	·	·	·	·	·
COc1ccc(-c2cc(C(=O)N3CCCCCC3)no2)cc1OC	–	–	–	–	–	–	·	·	·	·	·	·	·
COc1ccc(N=Nc2ccc3ccccc3c2)c(O)c1	–	–	–	98	98	30	53	55	–	–	–	–	–
Cc1ccc(/C=N/Nc2cccc(C(=O)O)c2)s1	–	95.8	–	96.5	94.8	24.1	85.5	84.8	99.1	99.6	102.8	92.3	98.5
SMILES	SENP8 block-1	SENP8 block-2	SENP1 inh	SENP7 inh	SENP6 inh	HSP90 refold inh	HSP90 inh confirm	FLuc counter	SENP8 conf	SENP6 confirm	SENP7 confirm	Casp3 select	SENP luc ctr
COc1ccc(C(=O)Nc2ccc3c(c2)OCCO3)cc1	–	70	–	–	73	28	46	27	81	81	97	91	83
O=C(COc1ccc2ccccc2c1)Nc1ccc(Br)cc1C(=O)O	–	·	–	·	·	–	·	·	·	·	·	·	·
Cc1ccc2c(c1)Cc1nc3ccccc3nc1-2	–	96	–	100	98	27	71	63	–	99	103	98	68
O=C(O)c1cccc(N/N=C/c2cccc3ccccc23)c1	–	95.0	–	54.7	96.8	63.4	87.0	89.5	99.7	100.3	103.3	93.7	99.2
Cc1ccnc(NS(=O)(=O)c2ccc(NC(=O)CCc3ccccc3)cc2)n1	–	–	–	–	–	–	·	·	·	·	·	·	·
COc1ccc(NC(=O)C(C)N=C2NS(=O)(=O)c3ccccc32)cc1S(N)(=O)=O (stereo not given)	–	–	–	–	–	·	·	·	·	·	·	·	·
COc1ccc(-c2cc(C(=O)Nc3cccc(O)c3)no2)cc1	–	93	–	99	97	31	70	54	93	94	101	95	57
O=C(Nc1nc2ccccc2[nH]1)c1ccccc1	–	90	–	93	96	17	57	39	82	91	100	96	–
COC/C=C/C1=CC2=CC(=O)C(C)(OC(=O)c3cnc4ccccc4n3)C(=O)C2=CN1CCN1CCOCC1 (stereo not given)	–	–	–	–	–	·	·	·	·	·	·	·	·
N/C(=N\OC(=O)c1cccc(F)c1)c1ccccn1	–	81	–	91	90	31	16	68	91	93	101	97	90
CC(=O)c1ccc(NC(=O)Oc2ccccc2)cc1	–	–	–	–	–	–	·	·	·	·	·	·	·
